These results are taken from ChEMBL document CHEMBL1147169, “From pyrroles to 1-oxo-2,3,4,9-tetrahydro-1H-beta-carbolines: a new class of orally bioavailable mGluR1 antagonists” (Bioorg Med Chem Lett, 2007).

Broadly, the pIC50 is the IC50 on a negative log10 scale, so that one unit is a factor of ten. The bioavailability is dose-corrected exposure relative to a reference, in per cent. Higher therefore signals good availability. The term clearance denotes the rate of elimination divided by the concentration. A lower clearance goes with inefficient removal. What is called Cmax is the maximum level reached in the sampled fluid or tissue.

Structures are written as SMILES. pIC50: −log10 of the molar value. Bounds are passed on as bounds.

In series [1] the target is Metabotropic glutamate receptor 1 (Rattus norvegicus, UniProt P23385). The series can be described thus: Antagonist activity at rat mGluR1a expressed in CHO cells assessed as inhibition of intracellular calcium ion mobilization by FLIPR assay. The series is classed as functional, cell-based.
Sequence of Metabotropic glutamate receptor 1 (P23385 whole entry): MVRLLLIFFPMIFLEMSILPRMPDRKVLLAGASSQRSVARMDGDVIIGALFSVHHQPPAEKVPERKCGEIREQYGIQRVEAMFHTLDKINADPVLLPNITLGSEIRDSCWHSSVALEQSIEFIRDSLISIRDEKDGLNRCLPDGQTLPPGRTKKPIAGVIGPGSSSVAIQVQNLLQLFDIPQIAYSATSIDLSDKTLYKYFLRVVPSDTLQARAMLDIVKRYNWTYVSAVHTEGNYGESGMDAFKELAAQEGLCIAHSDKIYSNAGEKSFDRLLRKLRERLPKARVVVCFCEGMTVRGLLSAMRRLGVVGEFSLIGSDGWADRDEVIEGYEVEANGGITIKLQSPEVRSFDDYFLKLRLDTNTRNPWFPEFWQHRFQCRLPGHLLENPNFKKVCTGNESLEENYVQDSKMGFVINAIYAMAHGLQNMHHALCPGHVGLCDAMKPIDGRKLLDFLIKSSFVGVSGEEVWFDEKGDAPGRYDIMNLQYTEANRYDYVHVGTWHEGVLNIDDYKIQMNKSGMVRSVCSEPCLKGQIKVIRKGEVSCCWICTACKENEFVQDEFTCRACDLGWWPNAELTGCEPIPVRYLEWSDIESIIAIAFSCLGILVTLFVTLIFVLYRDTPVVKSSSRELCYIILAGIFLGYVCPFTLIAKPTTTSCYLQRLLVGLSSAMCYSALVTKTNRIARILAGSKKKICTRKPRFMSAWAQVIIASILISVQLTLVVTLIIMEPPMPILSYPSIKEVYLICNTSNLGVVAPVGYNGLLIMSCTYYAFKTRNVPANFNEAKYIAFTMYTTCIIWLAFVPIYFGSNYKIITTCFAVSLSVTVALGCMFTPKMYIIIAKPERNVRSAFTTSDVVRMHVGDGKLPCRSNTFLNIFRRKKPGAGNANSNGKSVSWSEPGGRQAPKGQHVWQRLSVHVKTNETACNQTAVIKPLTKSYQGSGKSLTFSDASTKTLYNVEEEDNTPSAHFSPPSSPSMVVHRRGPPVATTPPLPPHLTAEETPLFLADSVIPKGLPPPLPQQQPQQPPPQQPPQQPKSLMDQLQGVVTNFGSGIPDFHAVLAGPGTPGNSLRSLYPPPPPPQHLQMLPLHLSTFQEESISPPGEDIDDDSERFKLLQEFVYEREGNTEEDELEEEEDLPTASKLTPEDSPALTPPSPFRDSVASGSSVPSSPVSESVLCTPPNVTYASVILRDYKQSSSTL
Series [2] is described as follows: Oral bioavailability in rat. The series is classed as ADME, organism-based. The conditions noted are these: in vivo.
Series [3] in a line: Plasma clearance in rat. The series is classed as ADME, organism-based.
The nature of series [4]: Cmax in rat. The series is classed as ADME, organism-based. The conditions noted are these: in vivo. The procedure, abridged: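 Maximum plasma concentration (ng/ml) measured after oral administration in rat.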
The nature of series [5]: Oral bioavailability in rat at 1 mg/kg, po. The conditions noted are these: in vivo. The series is classed as ADME, organism-based.
A short description of series [6]: Oral bioavailability in rat at 5 mg/kg, po. The series is classed as ADME, organism-based. The conditions noted are these: in vivo.
Series [7] concerns Mus musculus. In words: Reduction of inflammatory pain in late phase of formalin-induced mouse at 10 mg/kg, po. The series is classed as ADME, organism-based. Details: dose 10 mg/kg, route oral; call rule not given here. The conditions noted are these: in vivo. The method, boiled down: (§1)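 Mice given compound po at 10 or 30 mg/kg, 30 min before 20 µl 1% formalin into left hind paw; nociceptive behaviour time (s) scored in early phase (0–5 min) and late phase (20–60 min); n = 8-19; significance p < 0.05 / p < 0.01 versus vehicle.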

In series [8] the test system is Mus musculus. The series can be described thus: Reduction of inflammatory pain in early phase of formalin-induced mouse at 30 mg/kg, po. The series is classed as ADME, organism-based. The arrangement: dose 30 mg/kg, route oral. The conditions noted are these: in vivo. The method, boiled down: as §1
The subject of series [9] is Mus musculus. In words: Reduction of inflammatory pain in late phase of formalin-induced mouse at 30 mg/kg, po. The series is classed as ADME, organism-based. The arrangement: dose 30 mg/kg, route oral. The conditions noted are these: in vivo. The procedure, abridged: as §1
Series [10] deals with Rattus norvegicus. The series can be described thus: Ratio of drug level in rat from brain to plasma at 3 mg/kg, iv after 1 hr. The conditions noted are these: in vivo.

For the molecule `O=C(NC12CC3CC(CC(C3)C1)C2)c1ccc2[nH]c3c(c2c1)CCNC3=O`, the pIC50 in series [1] was 7.15. Further, the bioavailability in series [2] stood at 12%. This molecule also displayed a clearance in series [3] of 54 mL/min/kg. For the same molecule, the peak concentration (Cmax) in series [4] was 37 ng/mL.
Consider `O=C(NC1C2CC3CC(C2)CC1C3)c1ccc2[nH]c3c(c2c1)CCNC3=O` (centres undefined), for which the pIC50 in [1] was 7.03.
On the same count and under the same terms, to `O=C1NCc2c1[nH]c1ccc(OCc3ccccc3)cc21` belongs 6.17; to `O=C1NN=CC2c3cc(OCc4ccccc4)ccc3NC12` (centres undefined), 5.99; to `CCCOC(=O)c1[nH]c(C)c(C(=O)O[C@@H](C)C(C)(C)C)c1C`, 7.80.
Same read-out and setting: to `O=C1NCCc2c1[nH]c1cccc(OCc3ccccc3)c21` belongs 5.40; to `c1ccc(COc2ccc3[nH]c4c(c3c2)CCNC4)cc1`, < 5.00.
On the same count and under the same terms, to `c1ccc(COc2ccc3c(c2)C2CCNCC2N3)cc1` (centres undefined) belongs < 5.00.
Turning to `O=C1CCCc2c1[nH]c1ccc(OCc3ccccc3)cc21`, the pIC50 in series [1] was < 5.00.
The same measure, in the same setting: to `CC(NC(=O)c1ccc2[nH]c3c(c2c1)CCNC3=O)C(C)(C)C` (centres undefined) belongs < 5.00; to `CC(N(C)C(=O)c1ccc2[nH]c3c(c2c1)CCNC3=O)C(C)(C)C` (centres undefined), 6.92; to `O=C(NC1CC2CCC1C2)c1ccc2[nH]c3c(c2c1)CCNC3=O` (centres undefined), 6.65.
On to `O=C1NCCc2c1[nH]c1ccc(OCc3ccccc3)cc21`, for which, in series [1], the pIC50 was 6.98. For the same molecule, the figures for the bioavailability in series [5] and in series [6] were 0% and 9%, respectively. Also, the concentration in [4] peaked (Cmax) at 145 ng/mL.
Take `O=C(NCC12CC3CC(CC(C3)C1)C2)c1ccc2[nH]c3c(c2c1)CCNC3=O`: the pIC50 in [1] is 6.51.
On the same count and under the same terms, to `O=C(Nc1ccc2[nH]c3c(c2c1)CCNC3=O)NC12CC3CC(CC(C3)C1)C2` belongs 5.33; to `O=C1NCCc2c1[nH]c1ccc(OCC3CCCCC3)cc21`, 5.25; to `O=C(Nc1ccccc1)c1ccc2[nH]c3c(c2c1)CCNC3=O`, 5.98.
On to `O=C1NCCc2c1[nH]c1ccc(NC(=O)C34CC5CC(CC(C5)C3)C4)cc21`, for which the pIC50 in series [1] is 7.15. For the same molecule, the clearance in series [3] stood at 52 mL/min/kg.
Take `O=C1NCCc2c1[nH]c1ccc(Oc3ccccc3)cc21`: in series [1], the negative logarithm of the IC50 (pIC50) was 5.39.
Same read-out and setting: to `O=C1NCCC2c3cc(OCc4ccccc4)ccc3NC12` (centres undefined) belongs 5.78.
Consider `Cc1cc2[nH]c3c(c2cc1OCc1ccccc1)CCNC3=O`, for which, in series [1], the pIC50 is 6.78. Further, the result in series [7], in series [8] and in [9] was Active. The bioavailability in series [2] came out at 36%. In series [4], this molecule yielded a peak concentration (Cmax) of 264 ng/mL. Also, in series [10], the Ratio amounted to 6.1.
Take `O=C1NCCc2c1[nH]c1cc(OCc3ccccc3)ccc21`: the negative-log IC50 (pIC50) in series [1] was 5.55.
On to `O=C1NCCc2c1[nH]c1ccc(O)cc21`, for which the pIC50 in series [1] is < 5.00.
The same measure, in the same setting: to `CC(Oc1ccc2[nH]c3c(c2c1)CCNC3=O)C(C)(C)C` (centres undefined) belongs 6.62; to `CC(Oc1ccc2[nH]c3c(c2c1)CCNC3=O)c1ccccc1` (centres undefined), 6.42; to `COc1ccc2[nH]c3c(c2c1)CCNC3=O`, < 5.00.
